# Experimental data published in the RNAGym collection of RNA variant scans (doi:10.1126/science.aae0568).
# Variants at the floor of the assay were thinned out.
# B1: tRNA (parent)
# chain: GUUCCGUUGGCGUAAUGGUAACGCGUCUCCCUCCUAAGGAGAAGACUGCGGGUUCGAGUCCCGUACGGAACG
# Variants of: B1
# Assay: yeast fitness relative to wild type (ratio to wild type); higher = fitter; tRNA-Arg(CCU), competitive growth, 37 C, YPD
# Method in brief: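 Amplicons of the tRNA-Arg(CCU) gene were sequenced, 100-nucleotide paired-end, from the start population and from each end population of a pooled yeast competition. The competition, in six parallel replicates, lasted 24 hours in YPD at 37°C. Fitness relative to wild type was calculated from changes in genotype frequencies. Genotypes had to have ≥ 100 starting reads, and estimates < 0.5 were set to 0.5.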
row,Variant,yeast fitness
1,U13C G67A,0.848
2,C5U C22G U26G A42C,≤ 0.5
3,A20U C31G A36C A45G A70U,≤ 0.5
4,U13G C27A,0.628
5,G17C C29A A57U,≤ 0.5
6,G9C A14G,0.579
7,A15G G68A,0.894
8,G10C A14U U19A C22U A36G,≤ 0.5
9,A20G A21G C29G C46G G52A,≤ 0.5
10,U8C A43C C49G C61A,0.693
11,C24G C30U C34A G51A,0.542
12,A40U C66G,0.71
13,U2A A37C,0.833
14,A20U G38C A45C C60G,≤ 0.5
15,C24G A70C,0.666
16,U8C A36U G38A G68C,≤ 0.5
17,U7C C30U A37G C46U G52C C62G A70C,≤ 0.5
18,G12C C29G C46G G51A G52A,≤ 0.5
19,G41C C60U U64G G67A,≤ 0.5
20,G18A C62A,0.513
21,C22U A37G A45U,0.547
22,U26A C33A A45C,0.55
23,C29A A37C A45C U47A,0.573
24,G10C G63C,≤ 0.5

row,Variant,yeast fitness
1,C30G C31U,0.678
2,A21G A40G A42C U53A U54C,≤ 0.5
3,A14G C34G A43C C62A C66A,≤ 0.5
4,C4G A15C U26G G41C C60G,0.631
5,U7C A69G,0.817
6,A14C G17C U26A G41C,≤ 0.5
7,C34U A65U,0.574
8,U16C G44A,1.06
9,U7G U54C C55G,≤ 0.5
10,G25C C27A C66U,≤ 0.5
11,A14C C27U C31U C33A G67C,0.541
12,A14C U54A,0.528
13,A15C C29G G44C A45U U47A,≤ 0.5
14,U35C U53A,0.56
15,C34A A40C C61A,≤ 0.5
16,A14C A42G U47C,≤ 0.5
17,C49A G56C G68C,0.574
18,A20C C24U A57G C61U,0.617
19,C22A C24A U54A,≤ 0.5
20,A40U C49U C62A C66A,≤ 0.5
21,U2C U3A A40C,≤ 0.5
22,C49U G58A,0.948
23,A37G G48C C49U C60A A65U,≤ 0.5
24,U2A C5U A65U A69U,0.614

row,Variant,yeast fitness
1,G25A G38C G48A C60U,≤ 0.5
2,G6A U7G G25C U53A A69C,≤ 0.5
3,A45C C46G C49A A69U,≤ 0.5
4,C5U C31G C33G C34U C49U G68A,0.543
5,G6A U8C A69C,0.678
6,A14U A20G C24A C31U A37U G48A A69C,≤ 0.5
7,G25C U26G C46G G51A A70U,≤ 0.5
8,A15G G18A G48C C61A,≤ 0.5
9,U3A C4U U13A G51A,≤ 0.5
10,C4G U13A G17C C30U,0.657
11,C5U U8A G38C A42C G63A,0.534
12,G6A C30A C31G G39C,0.534
13,C27A C34G A43U A57C,≤ 0.5
14,U2G A43G G56A,0.589
15,C27G A37G C66U,0.538
16,C11U G18A A36U G48C,≤ 0.5
17,G10A G25U A36U A43G C60U,≤ 0.5
18,U3C A20G C33U A40G C62G A70U,≤ 0.5
19,C27U G38C,0.626
20,C4U U13C A14G,0.587
21,A15C G17A A45C,≤ 0.5
22,A37U C62A,0.523
23,C34A C46G,0.693
24,G18A A36U C61A,≤ 0.5

row,Variant,yeast fitness
1,C22A G25A G44A,0.65
2,C27G C60U G67C,≤ 0.5
3,A43C A45G A69C,0.643
4,U3A G10A U32G C66A,≤ 0.5
5,C22U C27G A37G A42C,≤ 0.5
6,U7A G9C A15G G23A U53A,0.505
7,A40C G68A,0.933
8,C11A C27U U28C A57C C62A,0.716
9,U7A C34G,0.543
10,U2G C11G A20G C24U C31G,0.615
11,C4A A14U C27U U28A,0.859
12,A15G U19G,0.985
13,G9C U16A C24U C30U,0.533
14,G17A A37U U47A G68C,0.645
15,C22G U28A A37C A42C C46A,≤ 0.5
16,C22A U47A C66A,≤ 0.5
17,A21C G48C,0.788
18,C4A G9C C30A G39A,0.51
19,C24U C34G G63U A70U,0.542
20,C5G G44C C55A,≤ 0.5
21,U7A A69U,0.759
22,C4U G9A C22A U26A G52C G67A,≤ 0.5
23,C5U U13A C27G A57C G67A A69U,≤ 0.5
24,C11U G56A,0.901

row,Variant,yeast fitness
1,U8A C30G C46A G63A,≤ 0.5
2,A21U G56C G63A U64C G67C A69U,≤ 0.5
3,A21C A45G G63C C66U,≤ 0.5
4,A20C C22U C66U,0.622
5,C33A A36U C62U,≤ 0.5
6,G9C C11A C33A C34A A37C A43G,≤ 0.5
7,G9C G25A,0.721
8,U3A A14U A20C,≤ 0.5
9,C30A A36U C60U A69C,0.6
10,A15G C24G A37G C49A,≤ 0.5
11,C11U C31A A42G C55A,≤ 0.5
12,C30G C46G,0.693
13,U2A C5U C11U A14U G17A A21C G38C C49A,≤ 0.5
14,C22U G56C,0.608
15,G44C A45U U53C,0.605
16,C24G C34G,0.55
17,U54G C60G G63C,≤ 0.5
18,U54C A65U,0.894
19,C11U U16C U19C C62U A70G,0.524
20,C31A U54C U64A,≤ 0.5
21,A14G A15U G50U U64G,0.542
22,C29G A37C C60A A70G,≤ 0.5
23,C34G A45C C62G,≤ 0.5
24,A21U A36G,0.804

row,Variant,yeast fitness
1,C5U G18C C22U G50A,0.572
2,U32C A43C C49U,0.648
3,A14C G17A G23A C29G A42C G56A C62U,≤ 0.5
4,U7C A37C A40C A45U A57C,0.573
5,U3C C27U A42G G67A,≤ 0.5
6,U7G U54C C66A,≤ 0.5
7,C31U C60U U64C,0.695
8,C27G A37U,0.591
9,U54G G58A,0.544
10,C11A C61U A70C,≤ 0.5
11,A15C A36U A37G A65C,≤ 0.5
12,A45U U54C U64A A69U,≤ 0.5
13,C4G C34G A43U A70C,≤ 0.5
14,C34U G39C C66U,≤ 0.5
15,C34G G48A A57G,0.631
16,A43G U64G,0.64
17,C5U A14U C29U C46G,≤ 0.5
18,C11U A43U A70U,0.764
19,C27G U59G,0.641
20,C4A G56C C60G C66U,0.568
21,A36G G48A G51C,≤ 0.5
22,C5A A21C C34G G52A C62G,0.565
23,G39C,0.93
24,C4G G17A C30U G56A,≤ 0.5

row,Variant,yeast fitness
1,G6A C33G C34G C61A G67U,≤ 0.5
2,G25C C29A G52A C66U,≤ 0.5
3,G6C U47A C60G,≤ 0.5
4,U13A A14C C22A U54C,≤ 0.5
5,U2C G18C A21G,0.569
6,U3A A42C A65U C66U G67C,0.569
7,C22G C34U C46A C62U,0.611
8,C4G U16C C31U A70U,≤ 0.5
9,G17A A65U,0.805
10,A21U A43G C62A,≤ 0.5
11,A20G C46U G63A,0.82
12,C31U G52C C60A,0.632
13,C5G C11A A14G G25C C29G G56C A57C,≤ 0.5
14,G25C C29U C30U U35C A40C,≤ 0.5
15,C29G C55A,0.577
16,A21G G58C,1.01
17,A14U A20C C31G A69U,≤ 0.5
18,C11U C60U C62G,0.588
19,G10C C11A A37C C49G G68C A69G,≤ 0.5
20,U13C A21C C55U A69C,≤ 0.5
21,C4U A15G G23C A37U C49U A65U,0.525
22,G39A G48C C61A,≤ 0.5
23,G9A A40C A70U,0.74
